According to ChEMBL document CHEMBL2311305, “Antiproliferative potency of novel benzofuran-2-carboxamides on tumour cell lines: cell death mechanisms and determination of crystal structure” (Eur J Med Chem, 2013):
Calls of active or inactive are those of the source. The calls are words filed in the database; no cut-off is given here.

Assays:
SK-BR-3 [1] = experiment: Induction of cell cycle arrest in human SKBR3 cells assessed as G2/M phase cells at 5 uM after 24 hrs by PI-staining based flow cytometric analysis (reference value: 33.7 +/- 0.3%); format: functional
SW-620 = experiment: Cytotoxicity against human SW620 cells after 72 hrs by MTT assay; format: functional, cell-based; details: Homo sapiens, SW-620, 72 h
How it was run: (§1)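 Cells seeded at 3000-6000 per well on day 0, according to cell line doubling time. Compound added in five 10-fold dilutions, 72-h incubation, then MTT colorimetric read-out. Absorbances converted to percentage growth by NCI formulae. IC50 obtained by linear regression between the concentrations bracketing PG 50; ">100" assigned when no concentration reaches it. Quadruplicate points, three independent experiments.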

SK-BR-3 [2] = experiment: Induction of cell cycle arrest in human SKBR3 cells assessed as subG1 phase cells at 10 uM after 24 hrs by PI-staining based flow cytometric analysis (reference value: 25.1 +/- 0.4%); format: functional
SK-BR-3 [3] = experiment: Induction of cell cycle arrest in human SKBR3 cells assessed as G1 phase cells at 10 uM after 48 hrs by PI-staining based flow cytometric analysis (reference value: 53.3 +/- 1.5%); format: functional
WI-38 = experiment: Cytotoxicity against human WI38 cells after 72 hrs by MTT assay; format: cell-based; details: Homo sapiens, WI-38, 72 h; how it was run: as §1
SK-BR-3 [4] = experiment: Induction of apoptosis in human SKBR3 cells assessed as caspase9 activation at 5 uM after 24 to 48 hrs by caspase protease assay; format: functional, cell-based
How it was run: (§2)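 Compound at 5 µM on SK-BR-3 and 10 µM on SW620. Cells harvested after 24 and 48 h, washed in PBS, lysed 10 min on ice, centrifuged. Lysate diluted to 3 mg/mL protein and mixed with DTT-containing reaction buffer and caspase-3, -8 or -9 substrate. Incubated 90 min at 37 °C in the dark. Absorbance read at 405 nm, duplicates, compared with untreated control.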

MCF7 = experiment: Cytotoxicity against human MCF7 cells after 72 hrs by MTT assay; format: functional, cell-based; details: Homo sapiens, MCF7, 72 h; how it was run: as §1
SK-BR-3 [5] = experiment: Induction of cell cycle arrest in human SKBR3 cells assessed as G1 phase cells at 5 uM after 48 hrs by PI-staining based flow cytometric analysis (reference value: 53.3 +/- 1.5%); format: functional
SK-BR-3 [6] = experiment: Induction of cell cycle arrest in human SKBR3 cells assessed as subG1 phase cells at 5 uM after 48 hrs by PI-staining based flow cytometric analysis (reference value: 27.5 +/- 0.2%); format: functional
SK-BR-3 [7] = experiment: Induction of apoptosis in human SKBR3 cells assessed as caspase8 activation at 5 uM after 24 to 48 hrs by caspase protease assay; format: functional, cell-based; how it was run: as §2
SK-BR-3 [8] = experiment: Induction of cell cycle arrest in human SKBR3 cells assessed as S phase cells at 5 uM after 48 hrs by PI-staining based flow cytometric analysis (reference value: 35.2 +/- 1.8%); format: functional
SK-BR-3 [9] = experiment: Induction of cell cycle arrest in human SKBR3 cells assessed as G1 phase cells at 10 uM after 24 hrs by PI-staining based flow cytometric analysis (reference value: 40.1 +/- 0.7%); format: functional
SK-BR-3 [10] = experiment: Cytotoxicity against human SKBR3 cells after 72 hrs by MTT assay; format: functional, cell-based; details: SK-BR-3, 72 h; how it was run: as §1
SK-BR-3 [11] = experiment: Induction of cell cycle arrest in human SKBR3 cells assessed as G1 phase cells at 5 uM after 24 hrs by PI-staining based flow cytometric analysis (reference value: 40.1 +/- 0.7%); format: functional
SK-BR-3 [12] = experiment: Induction of cell cycle arrest in human SKBR3 cells assessed as subG1 phase cells at 10 uM after 48 hrs by PI-staining based flow cytometric analysis (reference value: 27.5 +/- 0.2%); format: functional
MIA PaCa-2 = experiment: Cytotoxicity against human MIAPaCa2 cells after 72 hrs by MTT assay; format: functional, cell-based; details: Homo sapiens, MIA PaCa-2, 72 h; how it was run: as §1
SK-BR-3 [13] = experiment: Induction of apoptosis in human SKBR3 cells assessed as caspase3 activation at 5 uM after 24 to 48 hrs by caspase protease assay; format: functional, cell-based; how it was run: as §2
SK-BR-3 [14] = experiment: Induction of cell cycle arrest in human SKBR3 cells assessed as G2/M phase cells at 5 uM after 48 hrs by PI-staining based flow cytometric analysis (reference value: 11.6 +/- 0.3%); format: functional
SK-BR-3 [15] = experiment: Induction of cell cycle arrest in human SKBR3 cells assessed as S phase cells at 5 uM after 24 hrs by PI-staining based flow cytometric analysis (reference value: 26.2 +/- 2.3%); format: functional
SK-BR-3 [16] = experiment: Induction of cell cycle arrest in human SKBR3 cells assessed as subG1 phase cells at 5 uM after 24 hrs by PI-staining based flow cytometric analysis (reference value: 25.1 +/- 0.4%); format: functional
SK-BR-3 [17] = experiment: Induction of cell cycle arrest in human SKBR3 cells assessed as G2/M phase cells at 10 uM after 24 hrs by PI-staining based flow cytometric analysis (reference value: 33.7 +/- 0.3%); format: functional
SK-BR-3 [18] = experiment: Induction of cell cycle arrest in human SKBR3 cells assessed as S phase cells at 10 uM after 24 hrs by PI-staining based flow cytometric analysis (reference value: 26.2 +/- 2.3%); format: functional
SK-BR-3 [19] = experiment: Induction of cell cycle arrest in human SKBR3 cells assessed as S phase cells at 10 uM after 48 hrs by PI-staining based flow cytometric analysis (reference value: 35.2 +/- 1.8%); format: functional
SK-BR-3 [20] = experiment: Induction of cell cycle arrest in human SKBR3 cells assessed as G2/M phase cells at 10 uM after 48 hrs by PI-staining based flow cytometric analysis (reference value: 11.6 +/- 0.3%); format: functional
HeLa = experiment: Cytotoxicity against human HeLa cells after 72 hrs by MTT assay; format: functional, cell-based; details: Homo sapiens, HeLa, 72 h; how it was run: as §1

## Cl.O=C(Nc1nc2ccc(C3=NCCN3)cc2[nH]1)c1cc2ccccc2o1
SK-BR-3 [1]
  Activity: 10%
SW-620
  IC50: 74.9 µM
SK-BR-3 [2]
  Activity: 31.5%
SK-BR-3 [3]
  Activity: 52.8%
WI-38
  IC50: > 100 µM
SK-BR-3 [4]
  Activity: Active
MCF7
  IC50: 7 µM
SK-BR-3 [5]
  Activity: 21.8%
SK-BR-3 [6]
  Activity: 38.1%
SK-BR-3 [7]
  Activity: Active
SK-BR-3 [8]
  Activity: 68.5%
SK-BR-3 [9]
  Activity: 70%
SK-BR-3 [10]
  IC50: 3.83 µM
SK-BR-3 [11]
  Activity: 58.5%
SK-BR-3 [12]
  Activity: 36.3%
MIA PaCa-2
  IC50: 91.2 µM
SK-BR-3 [13]
  Activity: Active
SK-BR-3 [14]
  Activity: 9.7%
SK-BR-3 [15]
  Activity: 31.5%
SK-BR-3 [16]
  Activity: 33.1%
SK-BR-3 [17]
  Activity: 6.4%
SK-BR-3 [18]
  Activity: 23.6%
SK-BR-3 [19]
  Activity: 31.3%
SK-BR-3 [20]
  Activity: 15.9%
HeLa
  IC50: 68.5 µM
